ChEMBL document CHEMBL4689842, “EUbOPEN Chemogenomics Library wave 1” (2021)

Test system: HEK-293T
Test: Multiplex assay against HEK293T;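 for Population Tubulin-Different-Phenotype (%): share of the cells with healthy nuclei that show this phenotype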
Assay type: toxicity, cell-based
Conditions: human
Procedure, shortened: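 Live cells were stained at seeding with Hoechst33342, BioTracker Green Microtubule Cytoskeleton Dye, MitoTracker Red and Annexin V Alexa Fluor 680. Following compound addition, they were imaged on a CQ1 microscope at 37°C and 5% CO2 and gated by CellPathfinder machine learning into Hoechst high-intensity objects or normal cells, with normal cells split into healthy, pyknosed or fragmented nuclei and pyknosed cells into mitotic or apoptotic. Tubulin, mitochondrial-mass and membrane-permeability phenotypes are per cents of healthy-nucleus cells.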

[1] = 12 h, 1 µM, compound concentration 1 uM, replicate 1
[2] = 12 h, 1 µM, compound concentration 1 uM, replicate 2
[3] = 12 h, 10 µM, compound concentration 10 uM, replicate 1
[4] = 12 h, 10 µM, compound concentration 10 uM, replicate 2
[5] = 24 h, 1 µM, compound concentration 1 uM, replicate 1
[6] = 24 h, 1 µM, compound concentration 1 uM, replicate 2
[7] = 24 h, 10 µM, compound concentration 10 uM, replicate 1
[8] = 24 h, 10 µM, compound concentration 10 uM, replicate 2
[9] = 48 h, 1 µM, compound concentration 1 uM, replicate 1
[10] = 48 h, 1 µM, compound concentration 1 uM, replicate 2
[11] = 48 h, 10 µM, compound concentration 10 uM, replicate 1
[12] = 48 h, 10 µM, compound concentration 10 uM, replicate 2

CC(/C=C1\SC(=S)N(CCCC(=O)Nc2ccc(C(=O)O)c(O)c2)C1=O)=C\c1ccccc1
Population Apoptotic (%) [1]: 38%
Population Fragmented Nuclei (%) [1]: 11%
Population Healthy Nuclei (%) [1]: 34%
Population Hoechst High Intensity Objects (%) [1]: 9%
Population Membrane Permeable-Phenotype (%) [1]: 3%
Population Mitochondria Different-Phenotype (%) [1]: 68%
Population Mitotic Cells (%) [1]: 61%
Population Normal (%) [1]: 90%
Population Pyknosed Nuclei (%) [1]: 53%
Population Tubulin-Different-Phenotype (%) [1]: 34%
Total Cell Count [1]: 251
Population Apoptotic (%) [2]: 5%
Population Fragmented Nuclei (%) [2]: 2%
Population Healthy Nuclei (%) [2]: 44%
Population Hoechst High Intensity Objects (%) [2]: 2%
Population Membrane Permeable-Phenotype (%) [2]: 9%
Population Mitochondria Different-Phenotype (%) [2]: 20%
Population Mitotic Cells (%) [2]: 94%
Population Normal (%) [2]: 97%
Population Pyknosed Nuclei (%) [2]: 52%
Population Tubulin-Different-Phenotype (%) [2]: 21%
Total Cell Count [2]: 242
Population Apoptotic (%) [3]: 40%
Population Fragmented Nuclei (%) [3]: 10%
Population Healthy Nuclei (%) [3]: 35%
Population Hoechst High Intensity Objects (%) [3]: 13%
Population Membrane Permeable-Phenotype (%) [3]: 6%
Population Mitochondria Different-Phenotype (%) [3]: 65%
Population Mitotic Cells (%) [3]: 59%
Population Normal (%) [3]: 86%
Population Pyknosed Nuclei (%) [3]: 54%
Population Tubulin-Different-Phenotype (%) [3]: 34%
Total Cell Count [3]: 255
Population Apoptotic (%) [4]: 8%
Population Fragmented Nuclei (%) [4]: 5%
Population Healthy Nuclei (%) [4]: 50%
Population Hoechst High Intensity Objects (%) [4]: 1%
Population Membrane Permeable-Phenotype (%) [4]: 5%
Population Mitochondria Different-Phenotype (%) [4]: 5%
Population Mitotic Cells (%) [4]: 91%
Population Normal (%) [4]: 98%
Population Pyknosed Nuclei (%) [4]: 43%
Population Tubulin-Different-Phenotype (%) [4]: 8%
Total Cell Count [4]: 269
Population Apoptotic (%) [5]: 41%
Population Fragmented Nuclei (%) [5]: 13%
Population Healthy Nuclei (%) [5]: 41%
Population Hoechst High Intensity Objects (%) [5]: 13%
Population Membrane Permeable-Phenotype (%) [5]: 1%
Population Mitochondria Different-Phenotype (%) [5]: 53%
Population Mitotic Cells (%) [5]: 58%
Population Normal (%) [5]: 86%
Population Pyknosed Nuclei (%) [5]: 45%
Population Tubulin-Different-Phenotype (%) [5]: 26%
Total Cell Count [5]: 263
Population Apoptotic (%) [6]: 16%
Population Fragmented Nuclei (%) [6]: 5%
Population Healthy Nuclei (%) [6]: 62%
Population Hoechst High Intensity Objects (%) [6]: 1%
Population Membrane Permeable-Phenotype (%) [6]: 13%
Population Mitochondria Different-Phenotype (%) [6]: 10%
Population Mitotic Cells (%) [6]: 84%
Population Normal (%) [6]: 98%
Population Pyknosed Nuclei (%) [6]: 32%
Population Tubulin-Different-Phenotype (%) [6]: 30%
Total Cell Count [6]: 315
Population Apoptotic (%) [7]: 41%
Population Fragmented Nuclei (%) [7]: 11%
Population Healthy Nuclei (%) [7]: 38%
Population Hoechst High Intensity Objects (%) [7]: 16%
Population Membrane Permeable-Phenotype (%) [7]: 2%
Population Mitochondria Different-Phenotype (%) [7]: 60%
Population Mitotic Cells (%) [7]: 58%
Population Normal (%) [7]: 83%
Population Pyknosed Nuclei (%) [7]: 49%
Population Tubulin-Different-Phenotype (%) [7]: 50%
Total Cell Count [7]: 261
Population Apoptotic (%) [8]: 7%
Population Fragmented Nuclei (%) [8]: 2%
Population Healthy Nuclei (%) [8]: 72%
Population Hoechst High Intensity Objects (%) [8]: 1%
Population Membrane Permeable-Phenotype (%) [8]: 13%
Population Mitochondria Different-Phenotype (%) [8]: 5%
Population Mitotic Cells (%) [8]: 92%
Population Normal (%) [8]: 98%
Population Pyknosed Nuclei (%) [8]: 24%
Population Tubulin-Different-Phenotype (%) [8]: 23%
Total Cell Count [8]: 356
Population Apoptotic (%) [9]: 31%
Population Fragmented Nuclei (%) [9]: 19%
Population Healthy Nuclei (%) [9]: 40%
Population Hoechst High Intensity Objects (%) [9]: 10%
Population Membrane Permeable-Phenotype (%) [9]: 4%
Population Mitochondria Different-Phenotype (%) [9]: 24%
Population Mitotic Cells (%) [9]: 68%
Population Normal (%) [9]: 89%
Population Pyknosed Nuclei (%) [9]: 40%
Population Tubulin-Different-Phenotype (%) [9]: 26%
Total Cell Count [9]: 330
Population Apoptotic (%) [10]: 3%
Population Fragmented Nuclei (%) [10]: 4%
Population Healthy Nuclei (%) [10]: 83%
Population Hoechst High Intensity Objects (%) [10]: 3%
Population Membrane Permeable-Phenotype (%) [10]: 9%
Population Mitochondria Different-Phenotype (%) [10]: 3%
Population Mitotic Cells (%) [10]: 96%
Population Normal (%) [10]: 96%
Population Pyknosed Nuclei (%) [10]: 11%
Total Cell Count [10]: 570
Population Apoptotic (%) [11]: 49%
Population Fragmented Nuclei (%) [11]: 17%
Population Healthy Nuclei (%) [11]: 44%
Population Hoechst High Intensity Objects (%) [11]: 12%
Population Membrane Permeable-Phenotype (%) [11]: 2%
Population Mitochondria Different-Phenotype (%) [11]: 26%
Population Mitotic Cells (%) [11]: 50%
Population Normal (%) [11]: 87%
Population Pyknosed Nuclei (%) [11]: 37%
Population Tubulin-Different-Phenotype (%) [11]: 29%
Total Cell Count [11]: 339
Population Apoptotic (%) [12]: 12%
Population Fragmented Nuclei (%) [12]: 7%
Population Healthy Nuclei (%) [12]: 86%
Population Hoechst High Intensity Objects (%) [12]: 3%
Population Membrane Permeable-Phenotype (%) [12]: 9%
Population Mitochondria Different-Phenotype (%) [12]: 3%
Population Mitotic Cells (%) [12]: 87%
Population Normal (%) [12]: 96%
Population Pyknosed Nuclei (%) [12]: 6%
Population Tubulin-Different-Phenotype (%) [12]: 16%
Total Cell Count [12]: 675
